Data published in ChEMBL document CHEMBL4177604, “Binding of triazole-linked galactosyl arylsulfonamides to galectin-3 affects Trypanosoma cruzi cell invasion” (Bioorg Med Chem, 2017).
Activity calls are given as the source filed them. The rule behind the calls is not given here.

Assays:
Trypanosoma cruzi [1] = assay: Trypanocidal activity against Trypanosoma cruzi Y trypomastigote assessed as effect on parasite viability at 31.25 to 250 uM after 48 hrs by resazurin-based assay; assay type: functional, organism-based
In short: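 Culture-derived Y-strain trypomastigotes, 1 x 10^6 per well, in RPMI 1640 with 10% FBS containing compound (250 to 31,25 µM). Held 48 h at 37 °C, 5% CO2. Resazurin added for 6 h, then read at 570 and 600 nm. Viability from OD570 minus OD600, relative to untreated parasites.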

Trypanosoma cruzi [2] = assay: (§1) Antitrypanosomal activity against Trypanosoma cruzi Y trypomastigote infected in monkey LLC-MK2 cells assessed as inhibition of cell invasion by trypanosoma by measuring infected fibroblast at 250 uM pretreated with cells for 30 mins followed by trypomastigote infection measured after 18 hrs by panoptic dye-based optical microscopic analysis (reference value: 63%); assay type: functional; design: scale not given: the % may be the effect or the level left
In short: (§2)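 LLCMK2 cells adhered on coverslips, exposed to compound at 250 µM for 30 min, then infected with Y-strain trypomastigotes (1 x 10^5; 5 parasites per cell). Incubated 18 h at 37 °C, 5% CO2, then fixed, stained with panoptic dye and read by optical microscopy. Scored as % infected cells, mean amastigotes per cell, and infection index (% infected × mean parasites per cell). Triplicate.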

LLC-MK2 = assay: Cytotoxicity against monkey LLC-MK2 cells assessed as reduction in cell viability after 48 hrs by MTT assay; assay type: cell-based, Macaca mulatta; conditions: rhesus monkey, llc-mk2, 48 h
In short: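 LLCMK2 cells, 1 x 10^4 per well, adhered overnight in RPMI 1640 with 10% FBS. Exposed to 500 to 67,5 µM compound in triplicate for 48 h at 37 °C, 5% CO2. MTT added for 4 h, formazan dissolved in DMSO, absorbance at 570 nm.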

Galectin-3 = Galectin-3 (Homo sapiens, UniProt P17931); assay: Binding affinity to recombinant human galectin-3 expressed in Escherichia coli BL21 after 3 hrs
In short: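 Human galectin-3 expressed in E. coli BL21, purified on lactosyl-Sepharose, immobilized at 150 µg/mL (20 mM sodium acetate, pH 4.0, 16 h, 4 °C) on NHS-activated label-free biosensor. Compound dissolved in DMSO, diluted into PBS pH 7.4 with 1% or 2% DMSO, 0.09–400 µM, triplicate. Wavelength shift (pm) read over 3 h at 25 °C, blank-subtracted. EC50 from one-site binding fit.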

Trypanosoma cruzi [3] = assay: as §1, with “LLCMK2” for “LLC-MK2”, “infection index” for “infected fibroblast”, “68)” for “63%)”; assay type: functional; in short: as §2
[4] = target: T1, Trans-sialidase (Trypanosoma cruzi) (UniProt Q26964); assay: Inhibition of recombinant His-tagged Trypanosoma cruzi trans-sialidase N-terminal catalytic domain at 1 mM preincubated for 10 mins followed by MuNANA addition measured over 5 mins by fluorimetric assay relative to control
T1 sequence (whole entry): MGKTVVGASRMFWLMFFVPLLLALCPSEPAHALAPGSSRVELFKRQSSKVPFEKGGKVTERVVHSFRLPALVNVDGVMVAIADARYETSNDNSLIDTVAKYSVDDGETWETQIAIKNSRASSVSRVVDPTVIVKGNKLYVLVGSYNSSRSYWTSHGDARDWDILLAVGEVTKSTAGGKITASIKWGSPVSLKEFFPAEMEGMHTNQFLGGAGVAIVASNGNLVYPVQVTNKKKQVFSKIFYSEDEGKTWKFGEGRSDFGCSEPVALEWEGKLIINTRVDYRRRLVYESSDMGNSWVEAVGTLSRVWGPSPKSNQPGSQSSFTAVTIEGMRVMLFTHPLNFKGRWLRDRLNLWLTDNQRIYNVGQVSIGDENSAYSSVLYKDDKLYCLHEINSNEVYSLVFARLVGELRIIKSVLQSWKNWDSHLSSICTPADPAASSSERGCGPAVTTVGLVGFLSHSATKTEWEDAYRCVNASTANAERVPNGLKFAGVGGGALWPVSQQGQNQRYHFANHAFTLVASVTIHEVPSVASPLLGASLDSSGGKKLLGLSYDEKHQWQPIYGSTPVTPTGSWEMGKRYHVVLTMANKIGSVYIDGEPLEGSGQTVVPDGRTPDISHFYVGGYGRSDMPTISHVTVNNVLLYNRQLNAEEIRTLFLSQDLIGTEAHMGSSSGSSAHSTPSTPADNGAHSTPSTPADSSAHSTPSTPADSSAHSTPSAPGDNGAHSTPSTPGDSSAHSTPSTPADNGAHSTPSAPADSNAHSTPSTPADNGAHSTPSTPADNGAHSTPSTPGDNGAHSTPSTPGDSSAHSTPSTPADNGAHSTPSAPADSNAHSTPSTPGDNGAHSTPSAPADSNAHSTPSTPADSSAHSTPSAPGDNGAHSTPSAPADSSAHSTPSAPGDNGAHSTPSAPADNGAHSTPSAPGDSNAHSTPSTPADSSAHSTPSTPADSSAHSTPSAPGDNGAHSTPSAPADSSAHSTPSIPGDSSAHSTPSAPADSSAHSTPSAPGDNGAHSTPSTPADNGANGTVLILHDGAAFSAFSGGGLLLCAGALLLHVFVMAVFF
In short: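 Recombinant His-tagged 70 kDa trans-sialidase, truncated to the catalytic N-terminal domain, in phosphate buffer pH 7. Preincubated with inhibitor at 1.0 mM final for 10 min at 26 °C. MuNANA added to 0.1 mM and released fluorescence followed over 5 min (ex 360/em 460 nm). Triplicate. %I = 100 × [1 − Vi/V0].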

Trypanosoma cruzi [5] = assay: as §1, with “mean number of amastigote parasites per cells” for “infected fibroblast”, “analysis” for “analysis (reference value: 63%)”; assay type: functional, organism-based; in short: as §2
Trans-sialidase = target: T2, Trans-sialidase (Trypanosoma cruzi, UniProt Q26964); assay: Inhibition of Trypanosoma cruzi trans-sialidase using Trifluoromethylumbelliferyl alpha-sialoside as substrate by UV/visible spectrophotometer
T2 sequence (Q26964 whole entry): T1 sequence (whole entry)

Sequence of Galectin-3 (P17931 whole entry): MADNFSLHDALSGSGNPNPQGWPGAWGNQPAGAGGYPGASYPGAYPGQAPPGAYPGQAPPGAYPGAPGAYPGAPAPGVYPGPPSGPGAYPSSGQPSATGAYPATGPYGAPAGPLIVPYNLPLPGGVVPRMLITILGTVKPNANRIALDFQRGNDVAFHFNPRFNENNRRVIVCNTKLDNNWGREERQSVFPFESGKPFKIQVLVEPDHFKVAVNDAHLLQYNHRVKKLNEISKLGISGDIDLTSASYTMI

SMILES | Activity (Trypanosoma cruzi [1]) | Activity (Trypanosoma cruzi [2]) | Activity (LLC-MK2) | Activity (Galectin-3) | EC50 (Galectin-3) [µM] | Activity_index (Trypanosoma cruzi [3]) | inhibition [4] [%] | Activity (Trypanosoma cruzi [5]) | IC50 (Trans-sialidase) [µM]
CO[C@@H]1O[C@H](CO)[C@H](O)[C@H](OCc2cn(-c3ccc(S(=O)(=O)Nc4nc(C)cc(C)n4)cc3)nn2)[C@H]1O | inactive | 47 - 54% | Non-Toxic | Dose-dependent effect | 67.7 | 28 - 44 | 4.5 to 16 | Active | –
CO[C@@H]1O[C@H](CO)[C@H](O)[C@H](OCc2cn(-c3ccc(S(=O)(=O)NC(C)=O)cc3)nn2)[C@H]1O | inactive | 47 - 54% | Non-Toxic | Dose-dependent effect | 205 | 28 - 44 | 88 | Active | –
Cc1ccc(S(=O)(=O)N2c3ccccc3C(=O)/C(=C/c3ccc(O)c(O)c3)C2c2ccc(O)c(O)c2)cc1 (stereo not drawn) | – | – | – | – | – | – | – | – | 0.6
CO[C@@H]1O[C@H](CO)[C@H](O)[C@H](OCc2cn(-c3ccc(S(N)(=O)=O)cc3)nn2)[C@H]1O | inactive | 47 - 54% | Non-Toxic | Dose-dependent effect | 40.7 | 28 - 44 | 4.5 to 16 | Active | –
CO[C@@H]1O[C@H](CO)[C@H](O)[C@H](OCc2cn(-c3ccc(S(=O)(=O)Nc4cc(C)on4)cc3)nn2)[C@H]1O | inactive | 41% | Non-Toxic | Dose-dependent effect | 17.2 | 20 | 4.5 to 16 | Active | –
COc1cc(NS(=O)(=O)c2ccc(-n3cc(CO[C@H]4[C@@H](O)[C@@H](CO)O[C@@H](OC)[C@@H]4O)nn3)cc2)nc(OC)n1 | inactive | 38% | Non-Toxic | Dose-dependent effect | 18.3 | 20 | 4.5 to 16 | Active | –
CO[C@@H]1O[C@H](CO)[C@H](O)[C@H](OCc2cn(-c3ccc(S(=O)(=O)Nc4nccc(C)n4)cc3)nn2)[C@H]1O | inactive | 47 - 54% | Non-Toxic | – | – | 28 - 44 | 4.5 to 16 | Active | –
CO[C@@H]1O[C@H](CO)[C@H](O)[C@H](OCc2cn(-c3ccc(S(=O)(=O)Nc4ccccn4)cc3)nn2)[C@H]1O | inactive | 47 - 54% | Non-Toxic | – | – | 28 - 44 | 4.5 to 16 | Active | –
